# T cruzi inh: inhibitors of intracellular T. cruzi growth, primary screen, luminescence, NIH3T3 host cells. T. cruzi beta-gal in NIH3T3, 90 h. inhibition, % (test concentration not listed). actives 1.4% (n = 300,000). AID 1885, 2009;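 active means mean inhibition across valid replicates above about 55%, limit read from the data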;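 further: signal also drops with host cell toxicity which is not excluded here; 0% = plate median of DMSO wells and 100% = zero luminescence signal; higher percent means less beta-gal luminescence so fewer parasites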
#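 System – NIH/3T3 host cells with β-galactosidase reporter T. cruzi · Doses – single 50 nL compound addition per well in DMSO · Reagent – 5000 T. cruzi trypomastigotes/well · Medium – Low-serum DMEM with 2% FBS · Timing – ≥90 h infection period, 3 h prior cell attachment · Evaluation – parasite load inhibition, % · Technique – GalScreen luminescence, 60 min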
# Efflux pump mplx: inhibitors of Candida efflux pumps in yeast, primary screen, S. cerevisiae, Nile Red, multiplex; inhibition, % at 10 µM; AID 485275, 2010; S. cerevisiae Candida pump triplex; actives 0.44% (n = 330,000);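 active means plate passing quality check with inhibition over a set limit, or well fluorescence over plate mean plus 4 SD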;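 further: Nile Red retained in pooled yeast measured as flow cytometry median fluorescence; 0% = buffer negative control and 100% = Enniatin B positive control; higher means more Nile Red kept so more efflux inhibition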
# HDAC3 inhib: HDAC3 deacetylase inhibitors, primary screen, biochemical, fluorescence, cell-free homogeneous; Histone deacetylase 3 (Homo sapiens), O15379; inhibition, % at 8.3 µM; recombinant HDAC3, fluorogenic peptide/trypsin coupled; actives 0.15% (n = 320,000); AID 2718, 2010; in the data active means inhibition above about 26%, passing the limit was not always enough
# Target sequence (O15379 whole entry, looked up): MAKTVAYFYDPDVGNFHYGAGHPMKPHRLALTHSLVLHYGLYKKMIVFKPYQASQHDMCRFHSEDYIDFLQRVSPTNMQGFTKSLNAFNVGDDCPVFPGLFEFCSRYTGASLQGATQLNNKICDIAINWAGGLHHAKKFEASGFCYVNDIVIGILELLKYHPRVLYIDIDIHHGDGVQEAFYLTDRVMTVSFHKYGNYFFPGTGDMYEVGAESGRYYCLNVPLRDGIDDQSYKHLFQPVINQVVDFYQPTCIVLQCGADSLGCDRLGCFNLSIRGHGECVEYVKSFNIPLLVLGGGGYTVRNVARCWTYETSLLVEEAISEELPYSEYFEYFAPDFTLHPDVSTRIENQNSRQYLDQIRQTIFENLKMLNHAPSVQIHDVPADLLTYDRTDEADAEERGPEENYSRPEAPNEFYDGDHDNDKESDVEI
# AI-2 QS mod: Vibrio harveyi AI-2 quorum sensing modulators, primary screen, JMH597 strain, luminescence/OD600 ratio | Vibrio harveyi JMH597 AI-2 luminescence/OD600 ratio, 9 h; hits give low values; strain lacks LuxN and CqsS sensors; 0 = neutral-control median | activity change, % at 7.5 µM | actives 0.4% (n = 300,000) | AID 2094, 2009; in the data active means activity change below about -75%, passing the limit was not always enough;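 further: luminescence divided by OD600 gain over 9 h not by final OD600 alone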
# PolyA inh: polyadenylation inhibitors in yeast reporter cells, primary screen, luminescence, S. cerevisiae; actives 0.02% (n = 300,000); activity score, % at 12 µM; S. cerevisiae SKY197-pL101 polyadenylation reporter, beta-gal luminescence; efflux-impaired pdr1/pdr3 knockout yeast; score 100 = 6 SD above DMSO;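 active means lowest replicate activity score at least 50, where 100 means six control SD above control mean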;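 further: yeast exposed to compound for 9 h at 30 °C; higher score means more reporter readthrough which indicates perturbed polyadenylation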
# Cmpd fluor yeast: compound fluorescence in yeast efflux pump counter-screen. shares compounds with Efflux pump mplx. S. cerevisiae AD/pABC3, flow cytometry. fluorescence ratio to DMSO, % at 10 µM. actives 4% (n = 1,700). AID 588517;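 active means fluorescence ratio to DMSO above its plate's cutoff, the plate mean ratio plus 5 SD, cut at about 210% in these data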;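 further: unstained yeast with no Nile Red so the signal is compound autofluorescence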
# CaMdr1 efflux inh: inhibitors of Candida albicans Mdr1 efflux, confirmation, flow cytometry, singleplex, Cherry Pick1 set; S. cerevisiae AD/CaMDR1, Nile Red efflux; inhibition, % at 10 µM; actives 1% (n = 1,700); AID 588518, 2011; shares compounds with Efflux pump mplx; in the data active means inhibition above about 26%;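 further: 0% = DMSO vehicle and 100% = reference inhibitor; higher means more Nile Red retained so more efflux inhibition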
# CaCdr2 efflux inh: inhibitors of Candida albicans Cdr2 efflux pump, confirmation, S. cerevisiae AD/CaCDR2, flow cytometry, cherry pick 1, singleplex. shares compounds with Efflux pump mplx. AID 588520, 2011. Nile Red retention. actives 4% (n = 1,700). Nile Red retention ratio vs DMSO, % at 10 µM; in the data active means Nile Red retention ratio vs DMSO above about 190%;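 further: higher ratio means more blocking of Cdr2 efflux of the dye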
# Cdr1 pump inh: inhibitors of Candida albicans Cdr1 efflux pump, confirmation, S. cerevisiae AD/CaCDR1, flow cytometry, cherry pick 1, singleplex; shares compounds with Efflux pump mplx; Nile Red efflux; inhibition, % at 10 µM; actives 1% (n = 1,700); AID 588522, 2011;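 active means inhibition above the screen-wide mean plus twice its standard deviation, cut at about 32% in these data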
# Active calls of the source: *; · = no result shown; + = active, no number. Compounds with a hit are over-represented: about 2.2% of the library has one in this group of screens.
SMILES,T cruzi inh,Efflux pump mplx,HDAC3 inhib,AI-2 QS mod,PolyA inh,Cmpd fluor yeast,CaMdr1 efflux inh,CaCdr2 efflux inh,Cdr1 pump inh
CCOc1ccc(CCNC(=O)COC(=O)c2cc([N+](=O)[O-])ccc2N2CCOCC2)cc1OCC,14,9.2*,8,48,-9,81,0,87,0
COc1cccc(NC(=O)C(=O)N/N=C/c2cc(C)n(-c3ccc(Cl)c(Cl)c3)c2C)c1,9,0.7*,-3,-1,-10,113,0,106,0
CC(=O)N/C(=C\c1ccccc1)C(=O)OCc1ccccc1,-16,1.5*,0,17,23,97,0,110,0
CC1CCc2c(C(=O)Nc3ccc(OC(F)(F)F)cc3)csc2C1 (configuration not stated),8,19*,-3,9,9,99,0,104,0
O=C(Nc1ccnc(-c2cccnc2)n1)c1cccc(Cl)c1Cl,6,1.0*,1,22,18,118,1,116,0
COC(=O)c1ccc(NC(=O)c2ccc(NS(=O)(=O)c3cccc4cccnc34)cc2)cc1,3,0,2,13,-13,·,·,·,·
CCCOC(=O)C[N+](C)(C)CCOC1CC2CCC1(C)C2(C)C (configuration not stated),38,0,-5,-1,3,·,·,·,·
Cc1ccc2cc(C)c3nnc(SCC(=O)Nc4nc5c(s4)CCCC5)n3c2c1C,6,0,0,21,14,·,·,·,·
CC1CCCCN1CC(O)COCCC12CC3CC(CC(C3)C1)C2 (configuration not stated),47,0,-4,28,-13,·,·,·,·
O=C(c1cccnc1)N1CCC(Oc2ccc(C(=O)N3CCCC(O)C3)cc2)CC1 (configuration not stated),-2,0,3,-2,21,·,·,·,·
O=C(COC(=O)c1c2c(nc3ccccc13)CCCCC2)c1ccc(Cl)s1,15,0,·,17,-13,·,·,·,·
Cc1cc(C(=O)N/N=C/c2ccc([N+](=O)[O-])cc2)c2ccccc2n1,-15,0,-2,18,26,·,·,·,·
Cc1nn(S(=O)(=O)c2ccccc2)c(C)c1S(=O)(=O)N1CCOCC1,14,0,4,-8,0,·,·,·,·
CC(=C/C(=O)O)/C=C/c1ccco1,-6,2.4*,1,13,3,99,0,94,0
Cc1ccc(C)c(N2CCN(C(=O)C3CCCN(c4ncnc5c4nc4n5CCCCC4)C3)CC2)c1 (configuration not stated),37,2.5*,14,40,16,79,0,+,0
C[C@@]12C(=O)Nc3cc(F)c(F)cc3C(=O)N1[C@H]1c3cc(Cl)ccc3OC[C@@H]1[C@@H]2c1ccccc1,·,0,2,·,·,113,0,114,0
COc1cccc(CC(=O)N2CCC(n3nccc3NC(=O)C3CCOC3)CC2)c1 (configuration not stated),-4,0,5,17,8,·,·,·,·
O=C(COC(=O)c1cc(Cl)ccc1Cl)NCCN1C(=O)CSC1=O,-12,32*,-9,-4,31,95,0,101,0
Cn1cc(CNCc2ccccc2OCC(O)CN2CCc3ccccc3C2)cn1 (configuration not stated),12,0,-7,0,2,·,·,·,·
COC(=O)c1ccccc1NC1CC(=O)N(c2c(C)cccc2C)C1=O (configuration not stated),-9,0,-10,12,4,·,·,·,·
CCCCCCN1CC(=O)N2Cc3[nH]c4ccccc4c3C[C@H]2C1=O,-5,0,-9,-2,0,·,·,·,·

# Screening data deposited in PubChem BioAssay by several laboratories.
